Assays:
Neprilysin [1] = target: T1, Neprilysin (Rattus norvegicus, UniProt P07861); test: In vitro inhibition of rat neutral endopeptidase by using GAAP as substrate
T1 sequence (P07861 whole entry): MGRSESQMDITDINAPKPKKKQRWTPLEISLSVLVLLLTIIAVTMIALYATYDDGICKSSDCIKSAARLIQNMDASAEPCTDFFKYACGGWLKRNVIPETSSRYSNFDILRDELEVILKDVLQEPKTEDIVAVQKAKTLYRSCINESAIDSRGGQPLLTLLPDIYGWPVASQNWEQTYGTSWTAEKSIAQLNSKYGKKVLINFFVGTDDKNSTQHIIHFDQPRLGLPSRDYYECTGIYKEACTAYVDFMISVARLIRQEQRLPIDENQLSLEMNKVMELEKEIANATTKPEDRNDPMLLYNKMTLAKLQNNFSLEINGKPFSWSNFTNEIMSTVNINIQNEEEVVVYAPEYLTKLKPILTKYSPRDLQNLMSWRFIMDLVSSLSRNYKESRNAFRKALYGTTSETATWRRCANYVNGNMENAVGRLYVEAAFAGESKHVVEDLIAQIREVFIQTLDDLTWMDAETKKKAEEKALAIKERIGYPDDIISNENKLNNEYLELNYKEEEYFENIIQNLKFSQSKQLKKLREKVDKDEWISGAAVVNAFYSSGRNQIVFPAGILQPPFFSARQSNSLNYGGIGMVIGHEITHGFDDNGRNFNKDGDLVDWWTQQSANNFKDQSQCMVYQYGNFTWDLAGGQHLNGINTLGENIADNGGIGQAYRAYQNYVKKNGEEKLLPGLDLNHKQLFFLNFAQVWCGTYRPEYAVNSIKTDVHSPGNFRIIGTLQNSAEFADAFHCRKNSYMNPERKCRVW
How it was run: (§1)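 Enzyme source was rat kidney cortex membranes (male Sprague-Dawley), 4.0 μg protein, plus 2.5 μg aminopeptidase M, in 50 mM Tris-HCl pH 7.4. Preincubated with inhibitor 10 min at 25 °C, then GAAP added (final 500 μM) for 25 min at 25 °C. Stopped with fast garnet, colour developed 30 min, OD read at 540 nm. Run in duplicate.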

Neprilysin [2] = target: T1, Neprilysin; test: The compound was tested in vitro for inhibition of Neutral endopeptidase by using Leu enkephalin as substrate
How it was run: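 NEP (30 ng) preincubated 10 min with inhibitor in 50 mM Tris-HCl pH 7.4. Substrate disappearance followed by 6 min isocratic RP-HPLC on a C4 column. Duplicates.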

Neprilysin [3] = target: T1, Neprilysin; test: The compound was tested for inhibition of Neutral endopeptidase by using GAAP as substrate; how it was run: as §1
[4] = target: T2, Neprilysin (Rattus norvegicus) (UniProt P07861); test: The compound was tested in vitro for inhibition of Neutral endopeptidase by using GAAP as substrate; conditions: concentration not given here; how it was run: as §1
T2 sequence (whole entry): T1 sequence (P07861 whole entry)

Neprilysin [5] = target: T1, Neprilysin; test: The compound was tested in vitro for inhibition of Neutral endopeptidase by using ANF(atrial natriuretic factor) as substrate
How it was run: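 NEP (5.0 μg) preincubated 10 min with inhibitor in 50 mM Tris-HCl pH 7.4. Reaction started with r-ANF (final 20 μM) and run 10 min at 37 °C, then stopped with 0.6% TFA. Substrate loss measured by 3 min isocratic RP-HPLC on a C4 cartridge. Run in duplicate.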

Row | Structure (SMILES) | IC50 (Neprilysin [1]) [µM] | further results
1 | O=C(O)CCNC(=O)[C@H](Cc1ccccc1)C[C@@H](Cc1ccccc1)C(=O)O | – | IC50 (Neprilysin [2]): 0.009 µM; IC50 (Neprilysin [3]): 1.2 µM
2 | O=C(O)C1CCC(NC(=O)C(Cc2ccccc2)CC(Cc2ccccc2)C(=O)O)CC1 (stereo not drawn) | – | inhibition [4]: 52%
3 | CCCC[C@H](C[C@@H](Cc1ccc(-c2ccccc2)cc1)C(=O)NCC(O)C(=O)O)C(=O)O (stereo partly drawn) | 0.021 | –
4 | O=C(O)C1CCC(NC(=O)C(Cc2ccc(-n3cccc3)cc2)CC(Cc2ccc(-n3cccc3)cc2)C(=O)O)CC1 (stereo not drawn) | 0.515 | –
5 | O=C(O)CCC(=O)N[C@H](Cc1ccccc1)C[C@@H](Cc1ccccc1)C(=O)O | 4 | –
6 | CO[C@H](C[C@@H](Cc1ccc(-c2ccccc2)cc1)C(=O)NCCC(=O)O)C(=O)O (stereo in doubt; 8h) | > 1 | –
7 | C[C@H](C[C@@H](Cc1ccc(-c2ccccc2)cc1)NC(=O)CC(=O)O)C(=O)O | 0.092 | –
8 | CO[C@H](C[C@@H](Cc1ccc(-c2ccccc2)cc1)NC(=O)CCCC(=O)O)C(=O)O | 0.049 | –
9 | O=C(O)CCNC(=O)[C@@H](CCC(=O)O)Cc1ccc(-c2ccccc2)cc1 | 0.155 | IC50 (Neprilysin [2]): 0.0007 µM; IC50 (Neprilysin [3]): 0.155 µM
10 | O=C(O)CCNC(=O)[C@H](Cc1ccc(-c2ccccc2)cc1)NCP(=O)(O)O | – | IC50 (Neprilysin [2]): 0.00081 µM; IC50 (Neprilysin [5]): 0.002 µM
11 | C[C@H](C[C@@H](Cc1ccc(-c2ccccc2)cc1)NC(=O)CCCCC(=O)O)C(=O)O | 0.324 | –
12 | C[C@H](C[C@@H](Cc1ccc(-c2ccccc2)cc1)C(=O)NCCC(=O)O)C(=O)O | 0.041 | –
13 | C[C@H](C[C@@H](Cc1ccc(-c2ccccc2)cc1)NC(=O)CCCC(=O)O)C(=O)O | 0.09 | –

Further lines, with some results ahead:

Row | IC50 (Neprilysin [1]) [µM] | Structure (SMILES) | further results
14 | 0.036 | O=C(O)CCNC(=O)C(Cc1ccc(-n2cccc2)cc1)CC(Cc1ccc(-n2cccc2)cc1)C(=O)O (stereo not drawn) | –
15 | > 1 | O=C(O)CCNC(=O)C(Cc1ccc(-c2nccs2)cc1)CC(Cc1ccc(-c2nccs2)cc1)C(=O)O (stereo not drawn) | inhibition [4]: 43%
16 | 0.203 | O=C(O)CCNC(=O)C(Cc1ccc(Oc2ccccc2)cc1)CC(Cc1ccc(Oc2ccccc2)cc1)C(=O)O (stereo not drawn) | –
17 | 0.011 | COc1ccc(C[C@H](C[C@@H](Cc2ccc(-c3ccccc3)cc2)C(=O)NCC(O)C(=O)O)C(=O)O)cc1OC (stereo partly drawn) | –
18 | 0.044 | O=C(O)CCNC(=O)[C@H](Cc1ccc(-c2ccccc2)cc1)C[C@@H](Oc1ccccc1)C(=O)O (stereo in doubt; 8e) | –
19 | 1.2 | O=C(O)CCNC(=O)C(Cc1ccccc1)CC(Cc1ccccc1)C(=O)O (stereo not drawn) | –
20 | > 1 | O=C(O)CCNC(=O)[C@H](Cc1ccc(-c2ccccc2)cc1)C[C@@H](Oc1ccccc1)C(=O)O (stereo in doubt; 8f) | –
21 | 0.054 | COc1ccc(C[C@H](C[C@@H](Cc2ccc(-c3ccccc3)cc2)C(=O)NCCC(=O)O)C(=O)O)cc1OC | –
22 | 0.019 | O=C(O)CCNC(=O)[C@H](Cc1ccc(-c2ccccc2)cc1)C[C@@H](Cc1ccc(-c2nccs2)cc1)C(=O)O | –
23 | 0.066 | CCCC[C@H](C[C@@H](Cc1ccc(-c2ccccc2)cc1)C(=O)NCCC(=O)O)C(=O)O | –
24 | 0.046 | COCC[C@H](C[C@@H](Cc1ccc(-c2ccccc2)cc1)C(=O)NCCC(=O)O)C(=O)O | –
25 | 0.489 | CC(C)c1ccc(CC(CC(Cc2ccc(C(C)C)cc2)C(=O)NCCC(=O)O)C(=O)O)cc1 (stereo not drawn) | –
26 | 0.042 | CO[C@H](C[C@@H](Cc1ccc(-c2ccccc2)cc1)C(=O)NCCC(=O)O)C(=O)O (stereo in doubt; 8g) | –
27 | 0.049 | O=C(O)CCNC(=O)C(Cc1ccc(-c2ccccc2)cc1)CC(Cc1ccc(-c2ccccc2)cc1)C(=O)O (stereo not drawn) | –
28 | 0.054 | Cc1ccc([C@H](C[C@@H](Cc2ccc(-c3ccccc3)cc2)C(=O)NCCC(=O)O)C(=O)O)cc1 | –

Reference: ChEMBL document CHEMBL1128359, “Dicarboxylic acid dipeptide neutral endopeptidase inhibitors” (J Med Chem, 1995)
